Activity calls are given as the source filed them. The rule behind the calls is not given here.
How the values were obtained:
[1] = biological target: T1, Aryl hydrocarbon receptor (Homo sapiens, UniProt P35869); test: Inhibition of AhR signalling in human MCF7 cells assessed as reduction in AhR level at 2 nM incubated for 24 hrs in presence of DMBA by Western blot analysis; type: cell-based; details: mcf7, 24 h, 0.002 µM
T1 sequence (P35869 whole entry): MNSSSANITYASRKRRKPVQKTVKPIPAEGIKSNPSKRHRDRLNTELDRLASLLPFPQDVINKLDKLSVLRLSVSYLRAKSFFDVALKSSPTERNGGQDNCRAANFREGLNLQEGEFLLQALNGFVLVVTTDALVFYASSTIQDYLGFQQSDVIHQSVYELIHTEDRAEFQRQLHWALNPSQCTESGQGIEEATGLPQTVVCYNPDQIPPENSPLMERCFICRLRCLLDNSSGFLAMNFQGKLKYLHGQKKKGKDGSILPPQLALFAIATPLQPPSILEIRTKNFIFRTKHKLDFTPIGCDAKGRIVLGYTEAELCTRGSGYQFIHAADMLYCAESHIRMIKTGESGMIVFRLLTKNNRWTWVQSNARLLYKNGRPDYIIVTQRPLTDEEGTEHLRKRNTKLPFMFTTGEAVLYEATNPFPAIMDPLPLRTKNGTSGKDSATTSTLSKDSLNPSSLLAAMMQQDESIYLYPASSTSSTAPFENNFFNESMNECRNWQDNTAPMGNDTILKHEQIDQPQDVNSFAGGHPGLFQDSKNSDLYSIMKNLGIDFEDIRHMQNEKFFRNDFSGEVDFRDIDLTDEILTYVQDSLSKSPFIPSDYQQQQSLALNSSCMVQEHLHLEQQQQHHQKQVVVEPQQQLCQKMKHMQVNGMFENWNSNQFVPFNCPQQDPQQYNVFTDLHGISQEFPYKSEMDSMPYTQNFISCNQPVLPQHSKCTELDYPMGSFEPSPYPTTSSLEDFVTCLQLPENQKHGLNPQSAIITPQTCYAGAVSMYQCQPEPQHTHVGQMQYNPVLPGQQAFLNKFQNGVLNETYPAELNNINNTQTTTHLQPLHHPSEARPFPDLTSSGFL
Procedure, shortened: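 MCF-7 treated with DMBA (400 nM), DMBA plus 2 nM, or 2 nM alone. AhR measured by Western blot relative to loading control; n = 3.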

[2] = tested on: MCF7; test: Antiproliferative activity against human MCF7 cells assessed as cell growth inhibition at 2 nM in presence of DMBA; type: functional, cell-based
[3] = tested on: MCF7; test: Induction of apoptosis in human MCF7 cells assessed as viable cells at 1 nM measured after 24 hrs by Annexin V-FITC and PI staining based flow cytometry assay (reference value: 96.8%); type: functional; details: read-out: Activity
[4] = tested on: MCF7; test: Induction of mitochondrial membrane potential loss in human MCF7 cells at 0.5 nM measured after 24 hrs by JC-1 staining based flow cytometry analysis (reference value: 3.01%); type: functional
[5] = tested on: MCF7; test: Induction of apoptosis in human MCF7 cells assessed as late apoptotic cells at 2 nM measured after 24 hrs in presence of DMBA by Annexin V-FITC and PI staining based flow cytometry assay (reference value: 1.5%); type: functional
[6] = tested on: L02; test: Antiproliferative activity against human L-O2 cells assessed as reduction in cell viability incubated for 48 hrs by MTT assay; type: cell-based; details: L02, 48 h
Procedure, shortened: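 Cells seeded at 5 × 10³ per well, incubated overnight, then exposed to a range of compound concentrations for 48 h. MTT added for 4 h, medium replaced with DMSO, absorbance read at 570 nm. MCF-7, L-O2 grown in DMEM; MCF-10A, MCF-7/ADR in RPMI 1640. Three independent runs.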

[7] = tested on: MCF7; test: Induction of apoptosis in human MCF7 cells assessed as increase in Bad protein expression at 1 to 4 nM; type: functional, cell-based; details: dose 1-4 nM
Procedure, shortened: (§1)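 MCF-7 seeded 4 × 10⁵ per well for 24 h, then DMSO or compound at 1, 2, 4 nM for 24 h. Lysates protein-normalized to 3 mg/mL by BCA, resolved on 4–20% SDS-PAGE and immunoblotted. Bands quantified relative to β-actin (cell-cycle proteins) or GAPDH (apoptosis proteins); n = 3.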

[8] = tested on: MCF7; test: Induction of apoptosis in human MCF7 cells assessed as late apoptotic cells at 1 nM measured after 24 hrs by Annexin V-FITC and PI staining based flow cytometry assay (reference value: 2.06%); type: functional
[9] = tested on: MCF7; test: Induction of apoptosis in human MCF7 cells assessed as increase in Bax protein expression at 1 to 4 nM; type: functional, cell-based; details: dose 1-4 nM; procedure, shortened: as §1
[10] = Antiproliferative activity against human MCF7/ADR cells assessed as reduction in cell viability incubated for 48 hrs by MTT assay; type: functional, cell-based; details: MCF7, 48 h
Procedure, shortened: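 Cells seeded at 5 × 10³ per well, incubated overnight, then exposed to a range of compound concentrations for 48 h. MTT added for 4 h, medium replaced with DMSO, absorbance read at 570 nm. Three independent runs.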

[11] = biological target: Tubulin beta (Homo sapiens) (UniProt P68371+Q9H4B7+Q13509+P04350+Q3ZCM7+P07437+Q13885+Q9BVA1+Q9BUF5+A6NNZ2); test: Inhibition of beta-tubulin polymerization in human MCF7 cells assessed as inhibition of EBI-beta-tubulin adduct formation at 1 to 4 nM measured after 2 hrs by Western blot-based EBI competition assay; type: cell-based; details: dose 1-4 nM
[12] = biological target: Tubulin (Homo sapiens) (UniProt P68371+Q9H4B7+P0DPH7+P68366+Q13509+Q71U36+P04350+Q3ZCM7+P07437+P68363+Q9BQE3+Q6PEY2+Q13885+Q9BVA1+Q9BUF5); test: Induction of microtubule damage in human MCF7 cells at 0.5 nM incubated for 48 hrs by DAPI staining based immunofluorescence assay; type: cell-based
Procedure, shortened: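 Blocked with goat serum for 20 min, probed with anti-β-tubulin for 2 h, fluorescent secondary antibody and DAPI nuclear stain, imaged by laser confocal microscopy.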

[13] = tested on: MCF7; test: Induction of apoptosis in human MCF7 cells assessed as increase in PARP protein expression at 1 to 4 nM; type: functional, cell-based; details: dose 1-4 nM; procedure, shortened: as §1
[14] = tested on: MCF7; test: Induction of apoptosis in human MCF7 cells assessed as early apoptotic cells at 1 nM measured after 24 hrs by Annexin V-FITC and PI staining based flow cytometry assay (reference value: 0.90%); type: functional
[15] = tested on: MCF7; test: Antitumor activity against human MCF7 cells xenografted in BALB/c nude mouse assessed as decrease in tumor weight at 0.5 mg/kg, iv administered every 2 days for 21 days and measured every 2 days; type: functional; parameters: scale not given: the % may be the effect or the level left; details: time 21 day
Procedure, shortened: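 MCF-7 cells (6 × 10⁶) injected subcutaneously into right flank of BALB/c nude mice; after 7 days animals randomized, eight per group. Dosing iv every 2 days for 21 days, vehicle 10% DMSO/5% Tween 80/85% saline. Tumor size and body weight recorded every 2 days; tumors excised and weighed at sacrifice.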

[16] = tested on: MCF7; test: Induction of ROS generation in human MCF7 cells measured after 24 hrs by DCFH-DA staining based flow cytometric analysis; type: functional, cell-based; details: dose 0.5-2 nM
Procedure, shortened: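 MCF-7 seeded 4 × 10⁵ per well for 24 h, then DMSO or 0.5, 1, 2 nM for 24 h. Loaded with DCFH-DA for 30 min in the dark, resuspended in serum-free medium, DCF fluorescence measured by flow cytometry. For scavenger condition, 2.5 mM N-acetyl-L-cysteine pretreatment, then 2 nM for 24 h. Three runs.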

With `Cc1nc(N(C)c2ccc3c(c2)cc(C)n3C)c2ccccc2n1` the “inhibition (INH)” value [1] was “Active”, the Activity [2] was “Active” and the viability at 0.001 µM [3] was 61.5%. For the same compound, the Activity [4] was 6.49%, the Activity [5] was 22% and the IC50 [6] was 4.6 nM. For the same compound, the Activity [7] was “Active”, the Activity [8] was 28.6% and the Activity [9] was “Active”. For the same compound, the IC50 [10] was 0.9 nM, the inhibition [11] was “Active” and the Activity [12] was “inactive”. The Activity [13] was “Active”, the Activity [14] was 6.63% and the Activity [15] was 73.2%. The Activity [16] was “Dose-Dependent Effect”.

Source: ChEMBL document CHEMBL5030534, “Discovery of Novel Anti-Breast-Cancer Inhibitors by Synergistically Antagonizing Microtubule Polymerization and Aryl Hydrocarbon Receptor Expression” (J Med Chem, 2021)
